Experiments:
Type in all cases: functional
[1] = test system: HCT-116; assay: Growth inhibition of human HCT116 cells assessed as cell growth at 10^-7 M after 48 hrs by sulforhodamine B assay; details: HCT-116, 48 h, read-out: Activity
How it was run: (§1)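 Five-dose screen at NCI. Cells in RPMI 1640 with 5% FBS and 2 mM L-glutamine, seeded at 5000–40,000 cells/well and grown 24 h at 37 °C, 5% CO2 before dosing, with time-zero plates TCA-fixed. Drug diluted from DMSO stock to 0.01, 0.1, 1, 10 and 100 µM final, 48 h. Cells fixed with cold TCA (10% final), stained with 0.4% SRB and read at 515 nm. Percent growth from Tz, control and test absorbances; GI50, TGI and LC50 from dose-response curves.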

[2] = test system: A549; assay: Growth inhibition of human A549/ATCC cells assessed as cell growth at 10^-8 M after 48 hrs by sulforhodamine B assay; details: A549, 48 h, read-out: Activity
How it was run: (§2)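 Five-dose NCI-60 run (0.01, 0.1, 1, 10 and 100 µM, as 10-fold dilutions from a DMSO stock made at 400× the top final level). Cells were grown in RPMI 1640 with 5% FBS and 2 mM glutamine and plated for 24 h. They were then exposed for 48 h at 37 °C and 5% CO2. TCA fixation was followed by SRB staining with A515 read-out. Percent growth was taken relative to time-zero and control plates.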

[3] = test system: A549; assay: Growth inhibition of human A549/ATCC cells assessed as cell growth at 10^-7 M after 48 hrs by sulforhodamine B assay; details: A549, 48 h, read-out: Activity; how it was run: as §2
[4] = test system: Malme-3M; assay: Growth inhibition of human MALME-3M cells assessed as cell growth at 10^-7 M after 48 hrs by sulforhodamine B assay; details: read-out: Activity
[5] = test system: SF-295; assay: Growth inhibition of human SF295 cells assessed as cell growth at 10^-6 M after 48 hrs by sulforhodamine B assay; details: SF-295, 48 h, read-out: Activity
[6] = test system: HL-60(TB); assay: Growth inhibition of human HL-60(TB) cells after 48 hrs by sulforhodamine B assay; details: HL-60, 48 h; for CC50: read-out: LC50 (the source's name)
How it was run: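 Leukemia suspension cells in RPMI 1640 with 5% FBS and 2 mM L-glutamine were plated at 5000–40,000 cells/well and grown 24 h. Five concentrations (0.01–100 µM) were given for 48 h at 37 °C. Settled cells were fixed with 80% TCA (16% final) and SRB-stained, read at 515 nm. GI50 came from dose–response curves against time-zero and control plates.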

[7] = test system: HCT-116; assay: Growth inhibition of human HCT116 cells assessed as cell growth at 10^-8 M after 48 hrs by sulforhodamine B assay; details: HCT-116, 48 h, read-out: Activity; how it was run: as §1
[8] = test system: NCI-H322M; assay: Growth inhibition of human NCI-H322M cells assessed as cell growth at 10^-5 M after 48 hrs by sulforhodamine B assay; details: read-out: Activity
[9] = test system: TK-10; assay: Growth inhibition of human TK10 cells assessed as cell growth at 10^-8 M after 48 hrs by sulforhodamine B assay; details: TK-10, 48 h, read-out: Activity
[10] = test system: OVCAR-5; assay: Growth inhibition of human OVCAR5 cells assessed as cell growth at 10^-4 M after 48 hrs by sulforhodamine B assay; details: OVCAR-5, 48 h, read-out: Activity
[11] = test system: PC-3; assay: Growth inhibition of human PC3 cells after 48 hrs by sulforhodamine B assay; details: PC-3, 48 h; for CC50: read-out: LC50 (the source's name)
How it was run: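 Adherent cells in RPMI 1640 with 5% FBS and 2 mM L-glutamine were plated at 5000–40,000 cells/well and grown 24 h. Five concentrations (0.01–100 µM, DMSO stock) were added for 48 h at 37 °C. Cells were fixed with cold TCA (10% final) and stained with SRB, read at 515 nm. GI50 came from log concentration–growth curves against time-zero and control plates.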

[12] = test system: SNB-75; assay: Growth inhibition of human SNB75 cells assessed as cell growth at 10^-5 M after 48 hrs by sulforhodamine B assay; details: SNB-75, 48 h, read-out: Activity
[13] = test system: T47D; assay: Growth inhibition of human T47D cells after 48 hrs by sulforhodamine B assay; details: for CC50: read-out: LC50 (the source's name)
How it was run: (§3)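 Five-dose NCI 60 screen at 0.01, 0.1, 1, 10 and 100 µM, 48 h exposure after 24 h preincubation, in RPMI 1640 with 5% FBS and 2 mM glutamine. Fixed with TCA (10% final for adherent cells, 16% for suspension cells), stained with SRB, A515 read. Percent growth uses time-zero (Tz), control and treated plates. GI50, TGI and LC50 are read from the dose-response curves.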

[14] = test system: U-251; assay: Growth inhibition of human U251 cells assessed as cell growth at 10^-7 M after 48 hrs by sulforhodamine B assay; details: U-251, 48 h, read-out: Activity
[15] = test system: OVCAR-8; assay: Growth inhibition of human OVCAR8 cells assessed as cell growth at 10^-6 M after 48 hrs by sulforhodamine B assay; details: OVCAR-8, 48 h, read-out: Activity
[16] = test system: COLO 205; assay: Growth inhibition of human COLO205 cells assessed as cell growth at 10^-5 M after 48 hrs by sulforhodamine B assay; details: COLO 205, 48 h, read-out: Activity; how it was run: as §2
[17] = test system: OVCAR-4; assay: Growth inhibition of human OVCAR4 cells after 48 hrs by sulforhodamine B assay; details: OVCAR-4, 48 h; for CC50: read-out: LC50 (the source's name); how it was run: as §3
[18] = test system: ACHN; assay: Growth inhibition of human ACHN cells assessed as cell growth at 10^-8 M after 48 hrs by sulforhodamine B assay; details: read-out: Activity; how it was run: as §2
[19] = test system: COLO 205; assay: Growth inhibition of human COLO205 cells assessed as cell growth at 10^-8 M after 48 hrs by sulforhodamine B assay; details: COLO 205, 48 h, read-out: Activity; how it was run: as §2
[20] = Growth inhibition of human Hs 578T cells assessed as cell growth at 10^-6 M after 48 hrs by sulforhodamine B assay; details: read-out: Activity; how it was run: as §1
[21] = test system: HOP-92; assay: Growth inhibition of human HOP92 cells assessed as cell growth at 10^-7 M after 48 hrs by sulforhodamine B assay; details: HOP-92, 48 h, read-out: Activity; how it was run: as §1
[22] = test system: HCT-15; assay: Growth inhibition of human HCT15 cells assessed as cell growth at 10^-8 M after 48 hrs by sulforhodamine B assay; details: HCT-15, 48 h, read-out: Activity; how it was run: as §1
[23] = test system: MDA-MB-435; assay: Growth inhibition of human MDA-MB-435 cells assessed as cell growth at 10^-6 M after 48 hrs by sulforhodamine B assay; details: MDA-MB-435, 48 h, read-out: Activity
[24] = test system: RPMI-8226; assay: Growth inhibition of human RPMI8226 cells assessed as cell growth at 10^-8 M after 48 hrs by sulforhodamine B assay; details: RPMI-8226, 48 h, read-out: Activity
[25] = test system: TK-10; assay: Growth inhibition of human TK10 cells assessed as cell growth at 10^-5 M after 48 hrs by sulforhodamine B assay; details: TK-10, 48 h, read-out: Activity
[26] = test system: U-251; assay: Growth inhibition of human U251 cells assessed as cell growth at 10^-4 M after 48 hrs by sulforhodamine B assay; details: U-251, 48 h, read-out: Activity
[27] = test system: SR; assay: Growth inhibition of human SR cells assessed as cell growth at 10^-5 M after 48 hrs by sulforhodamine B assay; details: read-out: Activity

Row | SMILES | growth at 0.1 µM [1] | growth at 0.01 µM [2] | growth at 0.1 µM [3] | growth at 0.1 µM [4] | growth at 1 µM [5] | GI50 [6] | CC50 [6] | growth at 0.01 µM [7] | growth at 10 µM [8] | growth at 0.01 µM [9] | growth at 100 µM [10] | GI50 [11] | CC50 [11] | growth at 10 µM [12] | GI50 [13] | CC50 [13] | growth at 0.1 µM [14] | growth at 1 µM [15] | growth at 10 µM [16] | TGI [17] | also measured
1 | O=S(=O)(Nc1ccc(Cl)cc1)c1ccc2nc(-c3ccccc3)c(-c3ccccc3)nc2c1 | 90% | 94% | 97% | 99% | 82% | 2090 nM | > 100 µM | 96% | 37% | 90% | 90% | 1470 nM | > 100 µM | 12% | 1620 nM | > 100 µM | 94% | 92% | -11% | > 100 µM | CC50 [17]: > 100 µM; growth at 0.01 µM [18]: 102%; growth at 0.01 µM [19]: 101%; growth at 1 µM [20]: 76%; growth at 0.1 µM [21]: 92%; growth at 0.01 µM [22]: 100%; growth at 1 µM [23]: 92%; growth at 0.01 µM [24]: 103%; growth at 10 µM [25]: 9%; growth at 100 µM [26]: 75%; growth at 10 µM [27]: -48%
2 | O=S(=O)(Nc1ccccn1)c1ccc2nc(-c3ccccc3)c(-c3ccccc3)nc2c1 | 87% | 95% | 98% | 107% | 90% | 1710 nM | > 100 µM | 97% | 35% | 92% | 99% | 1390 nM | > 100 µM | 3% | 1120 nM | > 100 µM | 97% | 85% | -73% | > 100 µM | TGI [13]: 5.14 µM; GI50 [17]: 2790 nM; CC50 [17]: > 100 µM; growth at 0.01 µM [18]: 99%; growth at 0.01 µM [19]: 98%; growth at 1 µM [20]: 65%; growth at 0.1 µM [21]: 92%; growth at 0.01 µM [22]: 100%; growth at 1 µM [23]: 91%; growth at 0.01 µM [24]: 108%; growth at 10 µM [25]: 4%; growth at 100 µM [26]: 47%; growth at 10 µM [27]: -42%
